Measured values as given in ChEMBL document CHEMBL3352311, “Discovery of novel 3-benzylquinazolin-4(3H)-ones as potent vasodilative agents” (Bioorg Med Chem Lett, 2014).
Each block holds one molecule with its values, some of them ahead of it. Activity calls are given as the source filed them. No cut-off for these calls is given here.

Experiments:
[1] = Vasodilative activity in isolated Sprague-Dawley rat mesenteric arterial ring assessed as reduction in KCl-induced contraction by wire myograph method relative to control; format: functional; conditions: Mesenteric artery
How it was run: (§1)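 Isolated rat mesenteric arterial rings were precontracted with 60 mM KCl MOPS solution and then exposed to the compound. Relaxation was expressed as pEC50 and Emax (%), given as mean ± deviation. DMSO served as vehicle control and nitrendipine as reference.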

[2] = Vasodilative activity in isolated Sprague-Dawley rat mesenteric arterial ring assessed as reduction in KCl-induced contraction by wire myograph method; format: functional; conditions: Mesenteric artery; how it was run: as §1
Rattus norvegicus [3] = assay: Antihypertensive activity in spontaneously hypertensive rat assessed as reduction in diastolic blood pressure at 4 mg/kg, po measured after 1 hr; format: functional, Artery
How it was run: (§2)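 Oral dosing in spontaneously hypertensive rats, n = 8 per group. Vehicle was NMP/PEG400/H2O 1:7:2 at 5 ml/kg, and vehicle alone served as control. DBP and SBP (mmHg) were recorded before dosing (0 h) and 1 h after. The reported value is the reduction from the 0 h reading. Doses tested ranged from 0.5 to 8.0 mg/kg, with nitrendipine 2.0 mg/kg as positive drug.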

[4] = Vasodilative activity in isolated Sprague-Dawley rat mesenteric arterial ring assessed as reduction in phenylephrine-induced contraction at 1 to 10 uM pre-incubated for 30 mins before phenylephrine addition by wire myograph method; format: functional; conditions: Mesenteric artery
How it was run: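 Rat mesenteric artery segments were pretreated with compound at 10^-5 M or 10^-6 M for 30 min. Contraction induced by phenylephrine was then recorded.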

Rattus norvegicus [5] = assay: Antihypertensive activity in spontaneously hypertensive rat assessed as reduction in systolic blood pressure at 4 mg/kg, po measured after 1 hr; format: functional, Artery; how it was run: as §2
Rattus norvegicus [6] = assay: Antihypertensive activity in spontaneously hypertensive rat assessed as reduction in diastolic blood pressure at 2 mg/kg, po measured after 1 hr; format: functional, Artery; how it was run: as §2
Rattus norvegicus [7] = assay: Antihypertensive activity in spontaneously hypertensive rat assessed as reduction in systolic blood pressure at 2 mg/kg, po measured after 1 hr; format: functional, Artery; how it was run: as §2
Rattus norvegicus [8] = assay: Antihypertensive activity in orally dosed spontaneously hypertensive rat assessed as reduction in systolic blood pressure; format: functional, organism-based; conditions: Artery; how it was run: as §2
Rattus norvegicus [9] = assay: Antihypertensive activity in spontaneously hypertensive rat assessed as reduction in systolic blood pressure at 4 mg/kg, po measured after 6 hrs; format: functional, Artery
How it was run: (§3)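 Time course in spontaneously hypertensive rats given 4.0 mg/kg orally in NMP/PEG400/H2O 1:7:2 vehicle (5 ml/kg). A vehicle-only group was included. DBP and SBP were followed at successive times after dosing, and the reduction from the pre-dose blood pressure was reported.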

Rattus norvegicus [10] = assay: Antihypertensive activity in spontaneously hypertensive rat assessed as reduction in diastolic blood pressure at 4 mg/kg, po measured after 4 hrs; format: functional, Artery; how it was run: as §3
Rattus norvegicus [11] = assay: Antihypertensive activity in spontaneously hypertensive rat assessed as reduction in systolic blood pressure at 1 mg/kg, po measured after 1 hr; format: functional, Artery; how it was run: as §2
Rattus norvegicus [12] = assay: Antihypertensive activity in spontaneously hypertensive rat assessed as reduction in systolic blood pressure at 4 mg/kg, po measured after 2 hrs; format: functional, Artery; how it was run: as §3
Rattus norvegicus [13] = assay: Antihypertensive activity in spontaneously hypertensive rat assessed as reduction in diastolic blood pressure at 4 mg/kg, po measured after 2 hrs; format: functional, Artery; how it was run: as §3
Rattus norvegicus [14] = assay: Antihypertensive activity in spontaneously hypertensive rat assessed as reduction in systolic blood pressure at 4 mg/kg, po measured after 0.5 hrs; format: functional, Artery; how it was run: as §3
Rattus norvegicus [15] = assay: Antihypertensive activity in spontaneously hypertensive rat assessed as reduction in diastolic blood pressure at 8 mg/kg, po measured after 1 hr; format: functional, Artery; how it was run: as §2
Rattus norvegicus [16] = assay: Antihypertensive activity in orally dosed spontaneously hypertensive rat assessed as reduction in diastolic blood pressure; format: functional, organism-based; conditions: Artery; how it was run: as §2
Rattus norvegicus [17] = assay: Antihypertensive activity in spontaneously hypertensive rat assessed as reduction in diastolic blood pressure at 4 mg/kg, po measured after 8 hrs; format: functional, Artery; how it was run: as §3
Rattus norvegicus [18] = assay: Antihypertensive activity in spontaneously hypertensive rat assessed as reduction in systolic blood pressure at 0.5 mg/kg, po measured after 1 hr; format: functional, Artery; how it was run: as §2
Rattus norvegicus [19] = assay: Antihypertensive activity in spontaneously hypertensive rat assessed as reduction in diastolic blood pressure at 4 mg/kg, po measured after 6 hrs; format: functional, Artery; how it was run: as §3
Rattus norvegicus [20] = assay: Antihypertensive activity in spontaneously hypertensive rat assessed as reduction in diastolic blood pressure at 1 mg/kg, po measured after 1 hr; format: functional, Artery; how it was run: as §2
Rattus norvegicus [21] = assay: Antihypertensive activity in spontaneously hypertensive rat assessed as reduction in systolic blood pressure at 4 mg/kg, po measured after 8 hrs; format: functional, Artery; how it was run: as §3
Rattus norvegicus [22] = assay: Antihypertensive activity in spontaneously hypertensive rat assessed as reduction in diastolic blood pressure at 4 mg/kg, po measured after 0.5 hrs; format: functional, Artery; how it was run: as §3
Rattus norvegicus [23] = assay: Antihypertensive activity in spontaneously hypertensive rat assessed as reduction in diastolic blood pressure at 0.5 mg/kg, po measured after 1 hr; format: functional, Artery; how it was run: as §2
Rattus norvegicus [24] = assay: Antihypertensive activity in spontaneously hypertensive rat assessed as reduction in systolic blood pressure at 4 mg/kg, po measured after 4 hrs; format: functional, Artery; how it was run: as §3
Rattus norvegicus [25] = assay: Antihypertensive activity in spontaneously hypertensive rat assessed as reduction in systolic blood pressure at 8 mg/kg, po measured after 1 hr; format: functional, Artery; how it was run: as §2

SMILES: O=c1c2ccc(Cl)cc2ncn1Cc1ccc(F)cc1
Emax [1]: 101%
EC50 [2]: 63.1 µM

SMILES: COc1cc2ncn(Cc3ccc(C#N)cc3)c(=O)c2cc1OC
Emax [1]: 85.6%
EC50 [2]: 50.1 µM

SMILES: COc1cc2ncn(Cc3ccc(OC)c(OCc4ccccc4)c3)c(=O)c2cc1OC
Emax [1]: 95%
EC50 [2]: 31.6 µM

SMILES: COc1ccc(Cn2cnc3cc(F)ccc3c2=O)cc1
Emax [1]: 87.7%
EC50 [2]: 79.4 µM

SMILES: COc1cc2ncn(Cc3ccc(OCc4ccncc4)c(OC)c3)c(=O)c2cc1OC
Emax [1]: 93.5%
EC50 [2]: 20 µM

SMILES: COc1cc2ncn(Cc3ccccc3Cl)c(=O)c2cc1OC
Emax [1]: 98.3%
EC50 [2]: 39.8 µM

SMILES: COc1cc2ncn(Cc3ccc(OCc4ccc(Cl)cc4Cl)c(OC)c3)c(=O)c2cc1OC
Emax [1]: 97.8%
EC50 [2]: 12.6 µM

SMILES: COc1cc2ncn(Cc3ccc(OCc4ccc(F)cc4)cc3)c(=O)c2cc1OC
Emax [1]: 50.3%
EC50 [2]: 100 µM

SMILES: COc1ccc(Cn2cnc3cc4c(cc3c2=O)OCO4)cc1
Emax [1]: 101%
EC50 [2]: 20 µM

SMILES: O=c1c2cc(Br)ccc2ncn1Cc1ccc(F)cc1
Emax [1]: 96.4%
EC50 [2]: 50.1 µM

SMILES: COc1cc2ncn(Cc3ccccc3C)c(=O)c2cc1OC
Emax [1]: 97.3%
EC50 [2]: 31.6 µM

SMILES: COc1cc2ncn(Cc3ccc(F)cc3)c(=O)c2cc1OC
Emax [1]: 97.8%
EC50 [2]: 25.1 µM

SMILES: COc1ccc(-n2cnc3cc(OC)c(OC)cc3c2=O)cc1
Emax [1]: 96.3%
EC50 [2]: 63.1 µM

SMILES: COc1ccc(Cn2cnc3cc(OC)c(OC)cc3c2=O)cc1
Emax [1]: 100%
EC50 [2]: 25.1 µM

SMILES: COc1cc2ncn(Cc3ccccc3)c(=O)c2cc1OC
Emax [1]: 98.2%
EC50 [2]: 39.8 µM

SMILES: O=c1c2ccc(F)cc2ncn1Cc1ccc(F)cc1
Emax [1]: 78.3%
EC50 [2]: 100 µM

SMILES: COc1cc(Cn2cnc3cc(OC)c(OC)cc3c2=O)ccc1O
Emax [1]: 87.6%
EC50 [2]: 31.6 µM

SMILES: COc1ccc(Cn2cnc3cc(Cl)ccc3c2=O)cc1
Emax [1]: 97%
EC50 [2]: 50.1 µM

SMILES: COc1cc2ncn(Cc3ccc([N+](=O)[O-])cc3)c(=O)c2cc1OC
Emax [1]: 86.2%
EC50 [2]: 63.1 µM

Molecules with a lower EC50 [2], results first:

EC50 [2]: 10 µM
SMILES: COc1cc2ncn(Cc3ccc(OCc4ccc(F)cc4)c(Cl)c3)c(=O)c2cc1OC
Emax [1]: 98.9%

EC50 [2]: 0.398 µM
SMILES: COc1cc2ncn(Cc3ccc(OCc4ccccc4)c(OC)c3)c(=O)c2cc1OC
Emax [1]: 103%
Activity (Rattus norvegicus [3]): 19 mmHg
Activity [4]: Active
Activity (Rattus norvegicus [5]): 48 mmHg

EC50 [2]: 7.94 µM
SMILES: COc1cc2ncn(Cc3ccc4c(c3)OCO4)c(=O)c2cc1OC
Emax [1]: 98.6%

EC50 [2]: 0.631 µM
SMILES: COc1cc2ncn(Cc3ccc(OCc4cccnc4)c(OC)c3)c(=O)c2cc1OC
Emax [1]: 98.4%

EC50 [2]: 0.501 µM
SMILES: COc1cc2ncn(Cc3cc(OC)c(OC)c(OC)c3)c(=O)c2cc1OC
Emax [1]: 104%

EC50 [2]: 0.00398 µM
SMILES: CCOC(=O)C1=C(C)NC(C)=C(C(=O)OC)C1c1cccc([N+](=O)[O-])c1 (stereo unspecified) [NITRENDIPINE]
Emax [1]: 104%
Activity (Rattus norvegicus [6]): 30 mmHg
Activity (Rattus norvegicus [7]): 51 mmHg

EC50 [2]: 3.16 µM
SMILES: COc1ccc(COc2ccc(Cn3cnc4cc(OC)c(OC)cc4c3=O)cc2OC)cc1OC
Emax [1]: 99.7%

EC50 [2]: 1 µM
SMILES: COc1cc2ncn(Cc3ccc(OCc4cccc(F)c4)c(OC)c3)c(=O)c2cc1OC
Emax [1]: 99.6%

EC50 [2]: 0.251 µM
SMILES: COc1cc2ncn(Cc3ccc(OCc4ccc(F)cc4)c(OC)c3)c(=O)c2cc1OC
Activity (Rattus norvegicus [8]): Dose-dependent effect
Activity (Rattus norvegicus [9]): 21 mmHg
Emax [1]: 103%
Activity (Rattus norvegicus [10]): 17 mmHg
Activity (Rattus norvegicus [11]): 28 mmHg
Activity (Rattus norvegicus [6]): 18 mmHg
Activity (Rattus norvegicus [3]): 34 mmHg
Activity (Rattus norvegicus [12]): 42 mmHg
Activity [4]: Active
Activity (Rattus norvegicus [13]): 23 mmHg
Activity (Rattus norvegicus [14]): 46 mmHg
Activity (Rattus norvegicus [15]): 43 mmHg
Activity (Rattus norvegicus [16]): Dose-dependent effect
Activity (Rattus norvegicus [17]): 0 mmHg
Activity (Rattus norvegicus [18]): 12 mmHg
Activity (Rattus norvegicus [19]): 10 mmHg
Activity (Rattus norvegicus [5]): 60 mmHg
Activity (Rattus norvegicus [20]): 15 mmHg
Activity (Rattus norvegicus [21]): 2 mmHg
Activity (Rattus norvegicus [22]): 20 mmHg
Activity (Rattus norvegicus [7]): 41 mmHg
Activity (Rattus norvegicus [23]): 9 mmHg
Activity (Rattus norvegicus [24]): 36 mmHg
Activity (Rattus norvegicus [25]): 64 mmHg

EC50 [2]: 7.94 µM
SMILES: COc1cc2ncn(Cc3ccc(OCc4ccc(F)cc4)c(F)c3)c(=O)c2cc1OC
Emax [1]: 99.1%
